By Ki is commonly meant the dissociation constant of the complex between target and ligand, obtained from inhibition or displacement. The low end stands for tighter binding, the high end for weaker binding.

A value given as a limit tells only on which side of the number the result lay.

A short description of data set [1]: Noncompetitive inhibitory activity against Inosine-5'-monophosphate dehydrogenase using NAD as viable substrate.
Data set [2] is described as follows: Cytotoxicity against P388 cells in culture. It is filed as cell-based. To be noted: mouse, read-out: ID50 (the source's name). An outline of the steps: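 P388 cells in log-phase growth exposed in culture to each monophosphate or dinucleotide.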
The nature of data set [3]: Noncompetitive Inhibitory activity against Inosine-5'-monophosphate dehydrogenase using IMP as viable substrate.
The nature of data set [4]: Noncompetitive inhibitory activity against Inosine-5'-monophosphate dehydrogenase using NAD as viable substrate.
The nature of data set [5]: Competitive Inhibitory activity against Inosine-5'-monophosphate dehydrogenase using IMP as viable substrate.
A short description of data set [6]: Uncompetitive (mixed) inhibitory activity against Inosine-5'-monophosphate dehydrogenase using NAD as viable substrate.
Data set [7] can be described thus: Uncompetitive Inhibitory activity against Inosine-5'-monophosphate dehydrogenase using IMP as viable substrate.
Data set [8] can be described thus: Inhibitory activity against Inosine-5'-monophosphate dehydrogenase using IMP as viable substrate; Inactive.
A short description of data set [9]: Inhibitory activity against Inosine-5'-monophosphate dehydrogenase using NAD as viable substrate; Inactive.
Data set [10] in a line: Inhibitory activity against Inosine-5'-monophosphate dehydrogenase using IMP as viable substrate; Inactive.
Data set [11] in a line: Inhibitory activity against Inosine-5'-monophosphate dehydrogenase using NAD as viable substrate; Inactive.

For `NC(=O)c1csc([C@@H]2O[C@H](COP(=O)(O)O)[C@@H](O)[C@H]2O)n1`, the Ki in data set [1] was determined as 405 µM; in [3], 265 µM. Besides, in data set [2], the CC50 was determined as 10 µM.

`NC(=O)c1ncn([C@@H]2O[C@H](COP(=O)(O)O)[C@@H](O)[C@H]2O)n1` [RIBAVIRIN MONOPHOSPHATE]: the CC50 in [2] is 65 µM. Also, the values for the Ki in [4] and in [5] were 2.24 µM and 4.18 µM, respectively.

Take `NC(=O)c1csc([C@H]2O[C@@H](COP(=O)(O)OP(=O)(O)OC[C@H]3O[C@@H](c4nc(C(N)=O)cs4)[C@H](O)[C@@H]3O)[C@H](O)[C@@H]2O)n1`: the Ki in data set [6] worked out at 370 µM; in data set [7] it was 140 µM. For the same molecule, the CC50 in data set [2] worked out at 4.6 µM.

Turning to `NC(=O)c1ncn(C2O[C@H](COP(=O)(O)OP(=O)(O)OC[C@H]3OC(n4cnc5c(N)ncnc54)[C@H](O)[C@@H]3O)[C@H](O)[C@@H]2O)n1` (stereo not given in full), the CC50 in data set [2] was found to be 40 µM. Moreover, the Ki in [3] was 148 µM; in data set [4], 235 µM.

As to `NC(=O)c1ncn(C2O[C@H](COP(=O)(O)OP(=O)(O)OC[C@H]3OC(n4cnc5c(N)ncnc54)[C@H](O)[C@@H]3O)[C@H](O)[C@@H]2O)c1N` (stereo not given in full), the Ki result in data set [8] and in [9] was “Not Active” throughout. Moreover, the CC50 in data set [2] is 78 µM.

With `NC(=O)c1c[se]c(C2O[C@@H](COP(=O)(O)OP(=O)(O)OC[C@H]3OC(n4cnc5c(N)ncnc54)[C@H](O)[C@@H]3O)[C@H](O)[C@@H]2O)n1` (stereo not given in full), the CC50 in data set [2] was 9.8 µM. Besides, the results for the inhibition constant Ki in data set [4] and in data set [7] were 0.04 µM and 0.05 µM, respectively.

As to `NC(=O)c1c[se]c([C@@H]2O[C@H](COP(=O)(O)O)[C@@H](O)[C@H]2O)n1`, the Ki in [1] came out at 470 µM; in data set [3], 170 µM. Also, the CC50 in data set [2] worked out at 1.4 µM.

`NC(=O)c1csc([C@H]2O[C@@H](COP(=O)(O)OP(=O)(O)OC[C@H]3O[C@@H](n4cnc5c(N)ncnc54)[C@H](O)[C@@H]3O)[C@H](O)[C@@H]2O)n1`: in data set [2], the CC50 was 7.5 µM. The figures for the inhibition constant (Ki) in data set [4] and in data set [7] were 0.24 µM and 0.13 µM, respectively.

In the case of `NC(=O)c1c[se]c([C@H]2O[C@@H](COP(=O)(O)OP(=O)(O)OC[C@H]3O[C@@H](c4nc(C(N)=O)c[se]4)[C@H](O)[C@@H]3O)[C@H](O)[C@@H]2O)n1`, the Ki amounted to 240 µM in [6] and 190 µM in data set [7]. In data set [2], the CC50 was determined as 0.6 µM.

Take `NC(=O)c1ncn([C@@H]2O[C@H](COP(=O)(O)O)[C@@H](O)[C@H]2O)c1N`: the Ki result in [10] and in data set [11] was “Not Active” throughout. Moreover, in data set [2], the CC50 was > 220 µM.

These data come from ChEMBL document CHEMBL1122938, “Ribavirin, tiazofurin, and selenazofurin: mononucleotides and nicotinamide adenine dinucleotide analogues. Synthesis, structure, and interactions with IMP dehydrogenase” (J Med Chem, 1985).
